Activity calls are given as the source filed them.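 Rule for the calls, unless noted: active = visually confirmed hit in the image check and inhibition above 20%; inconclusive = visually confirmed hit but inhibition not above 20%; inactive = no visual hit in the image check.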
Experiments:
[1] = inhibitors of TNFa-induced NFkB p65 translocation, primary screen, imaging, HUVEC, MLSMR starter and 10KST1 sets (AID 438;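 active = inhibition above 20% together with a positive visual image hit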;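 note: compound added about 3h40 before a 20 min TNFalpha stimulation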;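 for inhibition: signal is the nuclear over cytoplasmic p65 intensity ratio per well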); conditions: HUVEC TNFa-induced p65 nuclear translocation; cell count: measured here: nuclei count (cytotoxicity indicator), at 2.08 µM; inhibition: at 2 µM, stronger effect = higher value, 0% TNFa-plus-vehicle, 100% no-TNFa wells
[2] = inhibitors of mutant huntingtin aggregation, primary screen, imaging, exon1htt(103Q)mCFP cells, high-content imaging (AID 483;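 active = visual image review flags a hit and inhibition of aggregation exceeds 20%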;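 note: compound exposure lasted 3 days before fixation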;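 for nuclei count: percent of the per-plate median nuclei count of sample wells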); conditions: exon1htt(103Q)mCFP cell line, aggregate imaging, at 2 µM; inhibition of aggregation: stronger effect = higher value; nuclei count: measured here: cell count, toxicity
[3] = inhibitors of E-selectin induction by TNFa, primary screen, imaging, HUVEC, immunofluorescence, MLSMR starter and 10KST1 sets (AID 487); conditions: HUVEC TNFalpha-induced E-selectin immunofluorescence imaging, at 2 µM; inhibition: stronger effect = higher value; nuclei count: measured here: cell number, toxicity;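 for inhibition: signal is fraction of cell area covered by stained E-selectin grains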;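 for nuclei count: 100% = median nuclei count of all wells on the same plate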
[4] = target: Voltage-gated potassium channel subunit beta-2 (Rattus norvegicus) (UniProt P62483); assay: KvBeta enzyme negative modulators, primary screen, biochemical, NADPH fluorescence (AID 622;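 active = fluorescence slope higher than the sample average by over 3 SD, cut at about -0.22 in these data, passing the limit was not always enough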;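 note: slope of raw intensity against log time taken from 70 to 1610 s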); conditions: recombinant KvBeta, 4-cyanobenzaldehyde reduction, at 10 µM, stronger effect = higher value
[5] = target: Voltage-gated potassium channel subunit beta-2 (Rattus norvegicus) (UniProt P62483); assay: KvBeta positive modulators, primary screen, biochemical, NADPH fluorescence (AID 623;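 active = NADPH fluorescence slope more negative than the mean of all samples by about 3 SD, 99.7% confidence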;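 note: fluorescence intensity change per second fitted from 20 to 320 s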); conditions: Recombinant KvBeta, NADPH fluorescence decrease slope, 10 min; at 10 µM; stronger effect = lower value
[6] = target: Muscarinic acetylcholine receptor M4 (Homo sapiens) (UniProt P08173); assay: compounds altering M4/GIRK thallium flux, either direction, primary screen, M4 allosteric agonist project, cell-based, HEK293 M4/GIRK, BTC-AM (AID 625;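 active = fluorescence slope after compound addition differing from the mean of all tested samples at 99.7% confidence, mostly higher but some lower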;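 note: thallium influx through GIRK channels coupled to M4 in HEK293 cells with BTC-AM dye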); conditions: at 10 µM, actives lie on both sides
Procedure, shortened: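 assay system = HEK293 cells with M4 receptor and GIRK channels | medium = pH 7.3 thallium assay buffer | doses = 10 µM final, single point | timing = cells overnight at 37 °C, BTC-AM loading 1 h, reads 2 min total | signal = BTC-AM fluorescence, 1 Hz kinetic reads | read-out = post-addition slope, 15–24 s, of baseline-normalized fluorescence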

[7] = inhibitors of Sendai virus-induced IRF3 signaling, primary screen, TLR/RLR signaling modifier project, cell-based, Sendai virus stimulus, luciferase, 10K MLSCN set (AID 602276;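 active = inhibition at or above 50% at 10 µM; inactive = inhibition below 50%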;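 note: firefly luciferase from ISG56 promoter only with Renilla not read in this screen; 0% = Sendai virus plus DMSO and 100% = medium plus DMSO without virus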); conditions: HEK293 RL24 IRF3 luciferase reporter, at 10 µM, stronger effect = higher value
[8] = inhibitors of poly I:C-induced TLR3 signaling, primary screen, cell-based, poly I:C stimulus, luciferase, 10K MLSCN set (AID 602277;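 active = inhibition of the reporter signal at or above 50%; inactive = inhibition below 50%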); conditions: HEK293-TLR3 RL24 IRF3 luciferase reporter, at 10 µM, stronger effect = higher value

Chain of Muscarinic acetylcholine receptor M4 (Homo sapiens) (P08173 whole entry, looked up): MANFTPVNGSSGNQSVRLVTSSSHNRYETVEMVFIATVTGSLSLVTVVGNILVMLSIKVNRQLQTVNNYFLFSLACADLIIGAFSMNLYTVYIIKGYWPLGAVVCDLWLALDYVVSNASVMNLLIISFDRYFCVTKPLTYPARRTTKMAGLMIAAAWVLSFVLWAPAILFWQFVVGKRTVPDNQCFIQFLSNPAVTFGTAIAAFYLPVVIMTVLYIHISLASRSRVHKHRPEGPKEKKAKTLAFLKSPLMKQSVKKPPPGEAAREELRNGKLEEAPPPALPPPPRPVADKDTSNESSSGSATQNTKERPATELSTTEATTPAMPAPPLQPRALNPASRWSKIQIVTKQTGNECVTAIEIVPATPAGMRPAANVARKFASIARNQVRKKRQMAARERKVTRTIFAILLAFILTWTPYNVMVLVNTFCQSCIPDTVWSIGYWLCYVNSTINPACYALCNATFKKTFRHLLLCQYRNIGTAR
Chain of Voltage-gated potassium channel subunit beta-2 (Rattus norvegicus) (P62483 whole entry, looked up): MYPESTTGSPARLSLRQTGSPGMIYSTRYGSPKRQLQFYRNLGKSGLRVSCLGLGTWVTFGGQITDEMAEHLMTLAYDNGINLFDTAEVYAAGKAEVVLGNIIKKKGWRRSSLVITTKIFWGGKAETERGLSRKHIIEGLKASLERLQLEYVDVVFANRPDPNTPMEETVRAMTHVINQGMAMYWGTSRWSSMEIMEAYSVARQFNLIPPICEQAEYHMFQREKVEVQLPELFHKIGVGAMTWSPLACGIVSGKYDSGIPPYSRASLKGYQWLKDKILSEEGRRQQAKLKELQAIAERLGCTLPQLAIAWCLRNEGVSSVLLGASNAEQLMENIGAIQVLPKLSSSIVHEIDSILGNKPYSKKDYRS

| Structure (SMILES) | cell count [1] | inhibition [1] | inhibition of aggregation [2] | nuclei count [2] | inhibition [3] | nuclei count [3] | fluorescence slope [4] | NADPH fluorescence slope [5] | fluorescence slope [6] | inhibition [7] | inhibition [8] |
| --- | --- | --- | --- | --- | --- | --- | --- | --- | --- | --- | --- |
| Cc1cc(C)c2nc(N)sc2c1 | 615 | 6.3% (inactive) | 31.1% (inactive) | 67.2% | 16% (inactive) | 107% | -0.281 (inactive) | -1.5e-05 (inactive) | 0.00618 (inactive) | -28.1% (inactive) | -46.7% (inactive) |
| CC(=O)SCC(=O)N=c1sc2cc(F)ccc2n1C | 491 | 1.1% (inactive) | -2.8% (inactive) | 91.7% | 3.4% (inactive) | 104% | -0.493 (inactive) | 4.8e-06 (inactive) | 0.00565 (inactive) | 3.65% (inactive) | 2.45% (inactive) |
| O=C(Nc1cccc(F)c1)N1CC=C(n2c(=O)[nH]c3ccccc32)CC1 | 312 | 5.7% (inactive) | 4.5% (inactive) | 107% | -37.9% (inactive) | 83.5% | -0.453 (inactive) | -0.000227 (inactive) | 0.00517 (inactive) | 15% (inactive) | 15.5% (inactive) |
| COC(=O)C(C)Oc1ccc2c3c(c(=O)oc2c1)CCCCC3 (stereo not drawn) | 648 | -7.8% (inactive) | -24.4% (inactive) | 106% | -170% (inactive) | 103% | -0.496 (inactive) | -1.7e-05 (inactive) | 0.00349 (inactive) | 9.54% (inactive) | 12.4% (inactive) |
| COC(=O)CCCCCNc1ccc(C(=O)OC)cc1N | 292 | 7.7% (inactive) | 12.1% (inactive) | 92.9% | -71.5% (inactive) | 122% | -0.341 (inactive) | -6.2e-05 (inactive) | 0.00505 (inactive) | 6.15% (inactive) | 18.3% (inactive) |
| COc1cccc(C(=O)Nc2cccc(C(=O)N3CCOCC3)c2)c1 | 354 | 1.6% (inactive) | 0.9% (inactive) | 76% | -121% (inactive) | 95% | -0.564 (inactive) | -3.3e-05 (inactive) | 0.00825 (inactive) | 3.67% (inactive) | 1.87% (inactive) |
| COCCCNC(=O)CCc1nc2cccnc2n1Cc1ccc(OC)cc1 | 462 | 4.3% (inactive) | -13.4% (inactive) | 124% | -16.4% (inactive) | 98.8% | -0.286 (inactive) | -2.5e-05 (inactive) | 0.006 (inactive) | 14.4% (inactive) | 1.17% (inactive) |
| CCSc1nnc(NC(=O)c2cc(C)oc2C)s1 | 352 | -1.4% (inactive) | 5.7% (inactive) | 98.6% | 5.1% (inactive) | 56.1% | -0.451 (inactive) | -4.1e-07 (inactive) | 0.00476 (inactive) | -35.9% (inactive) | -83.6% (inactive) |
| CCNc1oc(COc2cccc(C)c2)nc1C#N | 791 | -2.1% (inactive) | 15.8% (inactive) | 114% | -14.2% (inactive) | 111% | -0.57 (inactive) | -5e-05 (inactive) | 0.00641 (inactive) | -43.9% (inactive) | -83.4% (inactive) |
| COc1ccc(S(=O)(=O)NCc2ccco2)cc1-c1nnc2c3ccccc3c(C)nn12 | 723 | -2.2% (inactive) | -27% (inactive) | 101% | -77.8% (inactive) | 106% | -0.444 (inactive) | -2.6e-05 (inactive) | 0.00549 (inactive) | 12.3% (inactive) | 11.8% (inactive) |
| CS(=O)(=O)Nc1ccc(C(=O)NCc2ccco2)cc1 | 499 | -0.3% (inactive) | 16.6% (inactive) | 60% | 11.9% (inactive) | 105% | -0.571 (inactive) | 1.2e-06 (inactive) | 0.00586 (inactive) | 5.42% (inactive) | 16.9% (inactive) |
| Cc1ccc(Nc2nnns2)cc1C | 758 | 5% (inactive) | -5% (inactive) | 105% | -52.7% (inactive) | 116% | -0.58 (inactive) | 1.4e-05 (inactive) | 0.00717 (inactive) | 6.92% (inactive) | 7.21% (inactive) |
| O=C(c1ccco1)N1CCN(C(=O)C2CCN(S(=O)(=O)c3cccc4nsnc34)CC2)CC1 | 549 | 9.4% (inactive) | 5.1% (inactive) | 104% | 8.2% (inactive) | 96.4% | -0.468 (inactive) | 0.000197 (inactive) | 0.00637 (inactive) | 8.36% (inactive) | 18.1% (inactive) |
| COc1cccc(C(=O)Nc2ccc(N(C)C)cc2)c1OC | 718 | 0.8% (inactive) | 1.4% (inactive) | 104% | -79.8% (inactive) | 109% | -0.493 (inactive) | 1.7e-05 (inactive) | 0.00556 (inactive) | -4.94% (inactive) | -69.6% (inactive) |
| O=C(COC(=O)c1ccc(NS(=O)(=O)c2ccc3c(c2)OCCO3)cc1)NCC1CCCO1 (stereo not drawn) | 424 | -18.3% (inactive) | 11.2% (inactive) | 69.5% | 1.1% (inactive) | 100% | -0.555 (inactive) | -3.4e-05 (inactive) | 0.00638 (inactive) | 4.88% (inactive) | 19.1% (inactive) |
| COCCn1nnnc1C(c1cc2cc(C)cc(C)c2[nH]c1=O)N1CCN(c2ccccc2F)CC1 (stereo not drawn) | 660 | 10.1% (inactive) | -11% (inactive) | 80.7% | 13.5% (inactive) | 130% | -0.413 (inactive) | 0.000111 (inactive) | 0.00818 (inactive) | 16.8% (inactive) | 29.8% (inactive) |
| Cc1ccc(-n2nnnc2SCC(=O)N2CCc3ccccc3C2)cc1 | 526 | -10.2% (inactive) | -6.8% (inactive) | 104% | -28.6% (inactive) | 148% | -0.49 (inactive) | 8.4e-07 (inactive) | 0.00503 (inactive) | 8.66% (inactive) | 11% (inactive) |
| COc1ccc2oc(C)c(C(=O)Cn3ccnc3)c2c1 | 488 | -7.3% (inactive) | 22.7% (inactive) | 54.3% | -16% (inactive) | 108% | -0.578 (inactive) | -1.5e-05 (inactive) | 0.00618 (inactive) | -26.4% (inactive) | -28.5% (inactive) |
| CC1CN(CC(O)COc2ccc(C(C)C)cc2)CC(C)O1 (stereo not drawn) | 812 | -4.8% (inactive) | 7.5% (inactive) | 120% | -54.5% (inactive) | 140% | -0.534 (inactive) | -0.000138 (inactive) | 0.0054 (inactive) | -56.4% (inactive) | 98.7% (active) |
| Cn1c(Cc2ccccc2)nnc1SCC(=O)NC1CCCCC1 | 327 | -2.3% (inactive) | -1% (inactive) | 94.8% | -136% (inactive) | 120% | -0.0696 (active) | -3.5e-05 (inactive) | 0.0079 (inactive) | 16.3% (inactive) | 0.751% (inactive) |
| COc1ccc(C(=O)NCCn2ccc3ccccc32)cc1 | 238 | 7.3% (inactive) | 25.9% (inactive) | 104% | -36.9% (inactive) | 95% | -0.386 (inactive) | -5.6e-06 (inactive) | 0.008 (inactive) | 5.56% (inactive) | -49.2% (inactive) |
| Cc1nc2nc(SCC(=O)NCc3ccco3)nn2c(C)c1Cc1ccccc1 | 457 | 1.4% (inactive) | -6.7% (inactive) | 112% | -10.5% (inactive) | 126% | -0.353 (inactive) | -2.9e-05 (inactive) | 0.0066 (inactive) | -7.73% (inactive) | 0.532% (inactive) |
| COCC(=O)Nc1sc2c(c1C(=O)OC)C(C(=O)OC)CC2 (stereo not drawn) | 403 | -3.4% (inactive) | -1.9% (inactive) | 93.9% | 9.9% (inactive) | 105% | -0.481 (inactive) | 7e-05 (inactive) | 0.00577 (inactive) | -8.7% (inactive) | 0.35% (inactive) |
| O=C1c2oc3ccccc3c(=O)c2C(c2ccccn2)N1Cc1ccccc1 (stereo not drawn) | 440 | -8.7% (inactive) | 1.8% (inactive) | 106% | -49.4% (inactive) | 125% | -0.563 (inactive) | -9.3e-06 (inactive) | 0.00477 (inactive) | -16.4% (inactive) | -22.3% (inactive) |
| CCc1ccccc1NC(=O)CN(c1cccc(OC)c1)S(C)(=O)=O | 345 | 2.5% (inactive) | -3.1% (inactive) | 99% | -28.2% (inactive) | 111% | -0.544 (inactive) | -7.9e-05 (inactive) | 0.00451 (inactive) | -7.55% (inactive) | -6.22% (inactive) |
| O=C(c1ccccc1)c1ccc(N2CCOCC2)c(NC(=O)c2ccco2)c1 | 318 | -13% (inactive) | -8.7% (inactive) | 114% | -23.2% (inactive) | 119% | -0.421 (inactive) | 1e-05 (inactive) | 0.0062 (inactive) | 14.1% (inactive) | 17.3% (inactive) |
| CCOC(=O)c1cnc(-n2nc(C)cc2C)nc1Nc1cccc(C(C)=O)c1 | 634 | -25.9% (inactive) | -14% (inactive) | 104% | 15.1% (inactive) | 111% | -0.567 (inactive) | -1.4e-05 (inactive) | 0.00544 (inactive) | -13.6% (inactive) | -13% (inactive) |
| O=C(CSc1ccc(Cl)cc1)OCc1nnc(-c2ccccc2)o1 | 503 | -1.1% (inactive) | 8.3% (inactive) | 108% | -46.5% (inactive) | 115% | -0.613 (inactive) | 6.8e-05 (inactive) | 0.00469 (inactive) | -5.35% (inactive) | -4.44% (inactive) |

Source: PubChem BioAssay
